This is a sample that favours compounds with a hit; in the whole collection about 2.4% have one here.
SR-BI HDL uptake: mouse SR-BI HDL lipid transfer inhibition. Q61009. ldlA[mSR-BI] CHO cells, DiI-HDL uptake fluorescence, 3 h. inhibition, % at 12.5 µM. 0.96% of 320,000 active. AID 488896;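 active = mean replicate inhibition of at least 70% and a set share of replicates each scoring 70 or more; inconclusive = meets just one of the two criteria; inactive = fails both criteria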
Target sequence (Q61009 whole entry, looked up): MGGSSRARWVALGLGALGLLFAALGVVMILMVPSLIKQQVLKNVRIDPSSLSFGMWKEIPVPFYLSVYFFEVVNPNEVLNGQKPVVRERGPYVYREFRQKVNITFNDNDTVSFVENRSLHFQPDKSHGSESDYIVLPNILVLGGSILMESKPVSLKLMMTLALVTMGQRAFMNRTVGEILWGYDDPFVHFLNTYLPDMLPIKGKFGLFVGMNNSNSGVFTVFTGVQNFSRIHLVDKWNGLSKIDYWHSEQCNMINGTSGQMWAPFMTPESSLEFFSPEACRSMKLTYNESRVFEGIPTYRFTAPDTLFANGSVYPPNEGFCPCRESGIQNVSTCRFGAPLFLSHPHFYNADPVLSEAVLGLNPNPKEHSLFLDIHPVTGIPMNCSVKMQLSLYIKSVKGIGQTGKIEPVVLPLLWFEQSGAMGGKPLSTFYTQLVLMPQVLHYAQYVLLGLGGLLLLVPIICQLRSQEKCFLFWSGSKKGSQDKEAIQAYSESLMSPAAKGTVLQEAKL
SR-BI DiI-HDL act: activators of SR-BI mediated HDL lipid uptake; AID 504775; CHO ldlA[mSR-BI] cells, DiI-HDL uptake fluorescence, 3 h; 100 = double the neutral-control signal; activation, % at 12.5 µM; 0.096% of 320,000 active;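 active = mean replicate activation of at least 60% and every replicate at or above 60%; inconclusive = mean or all-replicate condition met, but not both; inactive = mean below 60% and not all replicates reaching 60%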
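Test system: SR-BI-overexpressing, LDLR-lacking CHO cells. Measured by: DiI fluorescence, bottom read. Medium: Ham's F12 with 0.5% BSA, HEPES 25 mM, pH 7.4. Timing: 3 h uptake period with compound, 37 °C.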
Calb FLC: C. albicans growth modulation with fluconazole. C. albicans CaCi-2 + fluconazole, Alamar Blue growth, 48 h. growth inhibition, % (no concentration beside the values). 0.57% of 300,000 active. AID 1979;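 active = growth inhibition above about 58% in most replicates, limit read from the data, passing the limit was not always enough; inconclusive = exactly half the replicates above a set limit; inactive = most replicates below a set limit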;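 also: all wells also contain fluconazole at 8 µg/ml as a sub-toxic cotreatment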
MIN6 prolif: induces beta-cell replication in MIN6 cells. 0.29% of 330,000 active. MIN6 cells proliferation, ATPlite luminescence, 48 h; cells starved in 0.2% serum; 100% = growth in 10% serum. proliferation, % at 10 µM;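 active = compounds whose signal lies at least 3.5 SD above the mean of all wells on their plate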
HTR2A ag: activates the mouse 5-HT2A serotonin receptor. P35363. CHO-K1 mHTR2A beta-arrestin complementation, luminescence; percent of 30 µM serotonin response. activation, % at 7.6 µM. 0.66% of 360,000 active. AID 624169;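 active = activation above a run cutoff, the mean activation of all tested compounds plus 3 SD, cut at about 14% in these data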
Insulin prom up: MIN6 insulin promoter up-regulation. MIN6 insulin promoter-GFP reporter, high-content imaging; stronger effect = higher value. z-score at 5 µM. 0.3% of 190,000 active. AID 1625;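 active = z-score above 3 at 5 µM with at least 500 cells counted in the well; inconclusive = wells under 500 cells, flagged as cytotoxic or low count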
Hits are given with their value; . = inactive; ? = inconclusive; / = no result given.

SMILES	SR-BI HDL uptake	SR-BI DiI-HDL act	Calb FLC	MIN6 prolif	HTR2A ag	Insulin prom up
CCOC(=O)C1CCN(C(=O)CCNS(=O)(=O)c2ccc(C)cc2)CC1	.	.	/	.	.	/
CC/C(=N/NC(=O)c1ccc2c(c1)OCO2)c1ccccc1O	99.7	.	.	.	.	/
CCOC(=O)c1c(C)n(OCc2ccccc2)c2ccc3c(no[n+]3[O-])c12	86	.	.	.	.	.
O=C(CN1CCN(c2ccccc2F)CC1)Nc1nnc(C(F)(F)F)s1	.	.	85.8	.	.	.
CC(C)COC(=O)N(C)C[C@@H]1OCc2cnnn2CCCC(=O)N([C@@H](C)CO)C[C@H]1C	/	/	/	/	.	/
Cc1cc(C)nc(NC(=O)c2c(-c3c(Cl)cccc3Cl)noc2C)n1	.	.	.	.	.	/
COc1cc(NC(=O)c2ccco2)c(OC)cc1NC(=O)c1cc(OC)c(OC)c(OC)c1	79	.	.	.	.	.
CC(NC(=O)c1ccc(S(=O)(=O)Nc2ccccc2Cl)cc1)c1ccncc1 (configuration not stated)	.	.	/	.	.	/
Nc1ccc(Nc2nc(-c3cccs3)cs2)cc1	100	.	.	.	.	.
C/C(=N\Nc1ccc([N+](=O)[O-])cc1)c1ccc(N)cc1	.	.	.	/	.	.
CCc1nc2ccc(C(=O)NCc3ccccc3OC)cn2c1N(CC)CCOC	/	/	/	/	.	/
CN(CC(=O)NCCc1ccccc1)S(=O)(=O)c1ccc(Br)s1	.	.	.	.	.	/
CCn1nnnc1NC(=O)c1cccc(OC)c1	.	.	.	.	.	.
Cc1ccc(C(=O)Nc2cccc(C(F)(F)F)c2)cc1NC(=O)c1csc(-c2ccncc2)n1	84.1	.	.	.	.	.
COc1cccc(NC(=O)c2ccc(NS(=O)(=O)c3cccs3)cc2)c1	76.7	.	/	.	.	/
COc1ccc(C(O)(C(=O)NNc2ccc(C)cc2)c2cccs2)cc1 (configuration not stated)	.	.	109.6	.	.	.
Cc1cc(C)nc(N/N=C/C2=C(N3CCOCC3)C(=C\c3ccc(Cl)cc3)/CC2)n1	74	.	.	.	.	/
N#Cc1cc(NC(=O)c2ccc(F)cc2)c(=O)n2c1[nH]c1ccccc12	/	/	?	.	/	.
CC(=O)OCC(=O)C1(O)CCC2C3CC(C)C4=CC(=O)C=CC4(C)C3C(O)CC21C (configuration not stated)	/	/	/	/	.	/
Cc1ccc(NC(=O)NC2CCCCCCC2)c(C)c1	.	.	112	.	.	/
Nc1ccc(Cc2ccccn2)cc1	.	.	.	.	.	.
CCOc1cc(/C=N/NC(=O)c2ccc(N(C)S(=O)(=O)c3ccccc3)cc2)ccc1OC	72.8	.	.	.	.	/
Cc1ccc(C(=O)NCCCN2CCN(CCCNC(=O)c3ccc(C)cc3)CC2)cc1	/	/	.	.	.	/
COc1cc(/C=N\NC(=O)c2ccc(-c3ccccc3)cc2)cc(OC)c1O	91.7	.	.	.	.	/
C[N+]1(CC(=O)OC2CCCCCCCCCCC2)CCCC1	.	.	99	.	.	/
SMILES	SR-BI HDL uptake	SR-BI DiI-HDL act	Calb FLC	MIN6 prolif	HTR2A ag	Insulin prom up
CC(C)(C)c1ccc(-n2nc(C#N)c(Cl)cc2=O)cc1	.	.	86.5	.	.	.
CC1CCN(S(=O)(=O)c2ccc3c(c2)c(=O)c(C(=O)N2CCOCC2)cn3C)CC1	.	.	.	.	.	/
O=C(CCCSc1nnnn1-c1ccccc1)c1ccc(F)cc1	/	/	/	/	/	.
OC[C@@H]1CN(Cc2ccc(-c3ccccc3)cc2)C[C@H](n2cnc3c(NCc4ccco4)ncnc32)O1	/	/	/	/	18.4	/
COC(=O)N/N=C/c1ccccc1OCc1ccccc1	.	.	.	.	.	.
O=C(NC1CCN(Cc2ccccc2)CC1)c1cc(S(=O)(=O)N2CCOCC2)ccc1Cl	.	.	/	/	.	/
CCCCCCCCCCn1ccc(=N)cc1	.	.	108	.	.	?

From PubChem
